According to ChEMBL document CHEMBL4311975, “Exploration of the antibiotic potentiating activity of indolglyoxylpolyamines” (Eur J Med Chem, 2019):

How the values were obtained:
[1] = tested on: Pseudomonas aeruginosa; assay: Induction of membrane depolarization in Pseudomonas aeruginosa measured after 15 mins by DiSC3(5) dye based spectrofluorometric method; type: functional, organism-based
Outline: (§1)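 Bacteria were grown 24 h in MHB at 37 °C, washed in 250 mM sucrose with 5 mM MgSO4, and loaded with 3 μM DiSC3(5) for 1 h at 37 °C. Unbound dye was washed away before compound was added at varied concentrations. Fluorescence was recorded after 15 min on a spectrofluorometer, with pure 3 μM dye as the maximum. CTAB (0.01%) served as positive control.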

[2] = tested on: Staphylococcus aureus; assay: Induction of membrane depolarization in Staphylococcus aureus measured after 15 mins by DiSC3(5) dye based spectrofluorometric method; type: functional, organism-based; outline: as §1
[3] = tested on: Klebsiella aerogenes; assay: Disruption of membrane integrity in Enterobacter aerogenes EA289 assessed as increase in beta-lactamase hydrolysis by using chromogenic nitrocefin as substrate by spectrophotometry analysis; type: functional
Outline: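 E. aerogenes EA289 was grown in MHB at 37 °C to OD600 0.5, washed in 20 mM potassium phosphate (pH 7.2) with 1 mM MgCl2, and readjusted to OD600 0.5. Cells were exposed to compound at 3.9–250 μM final with nitrocefin at 50 μg/mL final, at room temperature. Hydrolysis was followed as the absorbance rise at 490 nm.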

[4] = tested on: Staphylococcus aureus; assay: Antibacterial activity against Staphylococcus aureus ATCC 25923 assessed as growth inhibition incubated for 18 hrs by broth dilution method; type: functional; conditions: ATCC 25923, 18 h
Outline: (§2)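 Broth microdilution following CA-SFM recommendations. Inoculum was 10^5 CFU in Mueller-Hinton broth with two-fold serial drug dilutions. Plates were incubated 18 h at 37 °C. MIC was the lowest concentration giving complete inhibition of visible growth. Values are means, n = 3.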

[5] = tested on: Staphylococcus intermedius; assay: Antibacterial activity against Staphylococcus intermedius 1051997 assessed as growth inhibition incubated for 18 hrs by broth dilution method; type: functional; conditions: Staphylococcus intermedius, 1051997, 18 h; outline: as §2
[6] = tested on: Pseudomonas aeruginosa; assay: Antibacterial activity against Pseudomonas aeruginosa ATCC 27853 assessed as growth inhibition incubated for 18 hrs by broth dilution method; type: functional; conditions: ATCC 27853, 18 h; outline: as §2
[7] = tested on: Escherichia coli; assay: Antibacterial activity against Escherichia coli ATCC 25922 assessed as growth inhibition incubated for 18 hrs by broth dilution method; type: functional; conditions: ATCC 25922, 18 h; outline: as §2
[8] = tested on: Klebsiella pneumoniae; assay: Antibacterial activity against Klebsiella pneumoniae ATCC 700603 assessed as growth inhibition incubated for 18 hrs by resazurin dye based assay; type: functional; conditions: Klebsiella pneumoniae, 700603, 18 h
Outline: (§3)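 Overnight cultures were diluted 40-fold in MHB and grown 1.5–2 h at 37 °C to mid-log phase. Cells were added at 5×10^5 CFU/mL final to two-fold compound dilutions (0.008–32 μg/mL final), in duplicate, for 18 h at 37 °C. Resazurin (0.001% final) was added for 2 h and MIC read by eye. Means, n = 2.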

[9] = tested on: Acinetobacter baumannii; assay: Antibacterial activity against Acinetobacter baumannii ATCC 19606 assessed as growth inhibition incubated for 18 hrs by resazurin dye based assay; type: functional; conditions: ATCC 19606 = CIP 70.34 = JCM 6841, 18 h; outline: as §3
[10] = tested on: Candida albicans; assay: Antifungal activity against Candida albicans ATCC 90028 assessed as growth inhibition incubated for 36 hrs by resazurin dye based assay; type: functional; conditions: ATCC 90028, 36 h
Outline: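 Yeast was grown 3 days on YPD agar at 30 °C. Colonies were suspended and diluted in YNB broth to 2.5×10^3 CFU/mL, then added to two-fold compound dilutions (0.008–32 μg/mL final), in duplicate. Plates stood 36 h at 35 °C without shaking. Means, n = 2.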

[11] = tested on: Cryptococcus neoformans; assay: Antifungal activity against Cryptococcus neoformans ATCC 208821 assessed as growth inhibition incubated for 36 hrs by resazurin dye based assay; type: functional; conditions: ATCC 208821, 36 h
Outline: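 Cryptococcus was grown 3 days on YPD agar at 30 °C, suspended, and diluted in YNB broth to 2.5×10^3 CFU/mL. Cells were exposed to 0.008–32 μg/mL compound (final), in duplicate, for 36 h at 35 °C without shaking. Resazurin (0.006% final) was added for a further 3 h. MIC was read from absorbance at OD570–600. Means, n = 2.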

[12] = tested on: Pseudomonas aeruginosa; assay: Potentiation of doxycycline-induced antibacterial activity against Pseudomonas aeruginosa ATCC 27853 assessed as concentration required to restore 2 ug/ml doxycycline activity measured after 18 hrs; type: functional
Outline: (§4)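 Inoculum was 5×10^5 CFU in MHB with two-fold serial dilutions of adjuvant plus fixed doxycycline at 2 μg/mL. […] Repeated independently in triplicate.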

[13] = tested on: Pseudomonas aeruginosa; assay: Potentiation of erythromycin-induced antibacterial activity against Pseudomonas aeruginosa ATCC 27853 assessed as concentration required to restore 2 ug/ml erythromycin activity measured after 18 hrs; type: functional
[14] = tested on: Pseudomonas aeruginosa; assay: Potentiation of chloramphenicol-induced antibacterial activity against Pseudomonas aeruginosa ATCC 27853 assessed as concentration required to restore 2 ug/ml chloramphenicol activity measured after 18 hrs; type: functional
[15] = tested on: Pseudomonas aeruginosa; assay: Potentiation of nalidixic acid-induced antibacterial activity against Pseudomonas aeruginosa ATCC 27853 assessed as concentration required to restore 2 ug/ml nalidixic acid activity measured after 18 hrs; type: functional
[16] = tested on: Escherichia coli; assay: Potentiation of doxycycline-induced antibacterial activity against Escherichia coli ATCC 25922 assessed as concentration required to restore 2 ug/ml doxycycline activity measured after 18 hrs; type: functional; outline: as §4
[17] = tested on: Escherichia coli; assay: Potentiation of nalidixic acid-induced antibacterial activity against Escherichia coli ATCC 25922 assessed as concentration required to restore 2 ug/ml nalidixic acid activity measured after 18 hrs; type: functional
[18] = tested on: Klebsiella pneumoniae; assay: Potentiation of doxycycline-induced antibacterial activity against Klebsiella pneumoniae ATCC 13443 assessed as concentration required to restore 2 ug/ml doxycycline activity measured after 18 hrs; type: functional; outline: as §4
[19] = tested on: Klebsiella pneumoniae; assay: Potentiation of nalidixic acid-induced antibacterial activity against Klebsiella pneumoniae ATCC 13443 assessed as concentration required to restore 2 ug/ml nalidixic acid activity measured after 18 hrs; type: functional
[20] = tested on: Acinetobacter baumannii; assay: Potentiation of doxycycline-induced antibacterial activity against Acinetobacter baumannii AYE assessed as concentration required to restore 2 ug/ml doxycycline activity measured after 18 hrs; type: functional; outline: as §4
[21] = tested on: Acinetobacter baumannii; assay: Potentiation of nalidixic acid-induced antibacterial activity against Acinetobacter baumannii AYE assessed as concentration required to restore 2 ug/ml nalidixic acid activity measured after 18 hrs; type: functional
[22] = tested on: L6; assay: Cytotoxicity against rat L6 cells measured after 72 hrs by alamar blue assay; type: cell-based; conditions: L6, 72 h
Outline: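 Rat L6 myoblasts, 4×10^4/well in RPMI 1640 with L-glutamine and 10% FBS, received seven 3-fold dilutions (90 to 0.123 μg/mL) for 72 h. Alamar Blue was added for 2 h and fluorescence read at ex 536/em 588 nm. Podophyllotoxin served as reference. Means, n = 2.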

[23] = Cytotoxicity against human HEK293 cells measured after 20 hrs by resazurin dye based fluorescence assay; type: cell-based
Outline: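 HEK293 cells, 5,000/well in DMEM with 10% FBS, were exposed to compound for 20 h at 37 °C, 5% CO2. Resazurin (100 μM final) was added for 3 h, then fluorescence read at ex 560/em 590. Signal was normalised to tamoxifen (74 μg/mL, 0%) and untreated growth (100%), and CC50 came from dose-response fitting. Top dose 32 μg/mL. Means, n = 2.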

[24] = Hemolytic activity against Sprague-Dawley rat RBC assessed as release of hemoglobin at 50 uM incubated for 1 hr relative to control; type: ADME, cell-based, Erythrocyte; conditions: red blood cells (erythrocytes), read-out: Activity
Outline: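 Fresh Sprague-Dawley rat erythrocytes were washed in saline and resuspended at 2% v/v. Cells were incubated with compound in DMSO/PBS for 1 h at 37 °C, then centrifuged at 200 g, and supernatant absorbance read at 540 nm. Results were normalised to DMSO/PBS (0%) and 0.1% Triton X-100 (100%). Single-point testing used 50 μM; HC50 came from 10-point curves. Means of three experiments.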

[25] = tested on: Pseudomonas aeruginosa; assay: Disruption of membrane integrity in Pseudomonas aeruginosa PAO1 assessed as increase in extracellular ATP level by luciferin-luciferase reagent based luminescence assay; type: functional, organism-based
Outline: (§5)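 Growing bacteria (P. aeruginosa PAO1 or S. aureus) in MHB at 37 °C were mixed 9:1 with compound, at 4× MIC, and vortexed for 1 s. Luciferin-luciferase reagent was added immediately and luminescence read for 5 s. ATP was quantified by internal standard addition. Squalamine served as positive control.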

[26] = tested on: Staphylococcus aureus; assay: Disruption of membrane integrity in Staphylococcus aureus assessed as increase in extracellular ATP level by luciferin-luciferase reagent based luminescence assay; type: functional, organism-based; outline: as §5

Structure (SMILES) | Activity [1] | Activity [2] | Activity [3] | MIC [4] [µM] | MIC [5] [µM] | MIC [6] [µM] | MIC [7] [µM] | MIC [8] [µM] | MIC [9] [µM] | MIC [10] [µM] | MIC [11] [µM] | Activity [12] [µM] | IC50 [22] [µM] | CC50 at 20 h [23] [µM] | hemolysis at 1 h, 50 µM [24] [%] | Activity [25] | Activity [26] | other results
O=C(NCCCNCCCCNCCCNC(=O)C(=O)c1c[nH]c2ccc(Br)cc12)C(=O)c1c[nH]c2ccc(Br)cc12.O=C(O)C(F)(F)F.O=C(O)C(F)(F)F | Dose-dependent effect | Dose-dependent effect | Dose-dependent effect | 3.12 | 3.12 | 50 | 25 | 34.4 | > 34.4 | > 34.4 | 2.2 | 3.125 to 6.25 | 19.8 | 14.1 | 34.7 | Dose-dependent effect | Dose-dependent effect | Activity [13]: >200 µM; Activity [14]: 26.9 µM; Activity [15]: >200 µM; Activity [16]: 1.68 µM; Activity [17]: 100 µM; Activity [18]: 13.4 µM; Activity [19]: 12.5 µM; Activity [20]: 6.72 µM; Activity [21]: 100 µM
O=C(NCCCNCCCCNCCCNC(=O)C(=O)c1c[nH]c2c(F)cccc12)C(=O)c1c[nH]c2c(F)cccc12.O=C(O)C(F)(F)F.O=C(O)C(F)(F)F | Dose-dependent effect | Dose-dependent effect | Dose-dependent effect | 25 | > 200 | 200 | 200 | > 39.6 | > 39.6 | > 39.6 | 4.9 | 3.125 | 38.7 | 18.7 | 8.4 | Dose-dependent effect | Dose-dependent effect | –
